Experimental data reported in ChEMBL document CHEMBL4130511, “Phenylpropenoids from Bupleurum fruticosum as Anti-Human Rhinovirus Species A Selective Capsid Binders” (J Nat Prod, 2017).
Calls of active or inactive are those of the source. The rule behind the calls is not given here.

Key:
[1] = Cytotoxicity against human HeLa cells assessed as decrease in cell viability after 72 hrs by MTT assay; type: cell-based
In short: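 HeLa monolayers exposed to a range of compound concentrations at 37 °C, 5% CO2. Morphology (rounding, shrinking, detachment) checked by light microscopy at 24, 48 and 72 h. Viability measured by MTT colorimetry. CC50 is the concentration that lowered control absorbance by 50%.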

rhinovirus B14 = experiment: Antiviral activity against Human rhinovirus serotype 14 infected in human HeLa cells assessed as reduction in virus-induced cytopathic effect after 24 to 36 hrs by MTT assay; type: functional, organism-based; settings: Rhinovirus B
In short: (§1)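 HeLa (Ohio) monolayers in DMEM with 1% nonessential amino acids and 10% fetal calf serum, infected at MOI 1, then given serial compound dilutions. Incubation 24−36 h at 33 °C, 3% CO2, until control CPE was almost total. Multicycle CPE reduction read by MTT. EC50 (50% CPE inhibition) taken from dose−response curves by linear regression. Pleconaril served as reference.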

rhinovirus A39 = experiment: Antiviral activity against Human rhinovirus serotype 39 infected in human HeLa cells assessed as reduction in virus-induced cytopathic effect after 24 to 36 hrs by MTT assay; type: functional, organism-based; settings: Rhinovirus A; in short: as §1
[2] = Selectivity index, ratio of CC50 for human HeLa cells to EC50 for Human rhinovirus serotype 39 infected in human HeLa cells; type: toxicity, cell-based; settings: read-out: Ratio CC50/EC50
In short: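 Selectivity index computed as CC50 (MTT, uninfected HeLa) divided by EC50 (MTT, HRV39 CPE reduction in HeLa at MOI 1, 24−36 h at 33 °C).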

[3] = molecular target: T1, VP1 capsid protein (Human rhinovirus sp.) (UniProt Q7T664); experiment: Inhibition of Human rhinovirus serotype 39 capsid infected in human HeLa cells assessed as reduction in virus-induced cytopathic effect at 5 ug/ml treated 3 hrs post viral infection measured after 24 to 36 hrs relative to control; type: cell-based; settings: rhinovirus A39
T1 sequence (whole entry): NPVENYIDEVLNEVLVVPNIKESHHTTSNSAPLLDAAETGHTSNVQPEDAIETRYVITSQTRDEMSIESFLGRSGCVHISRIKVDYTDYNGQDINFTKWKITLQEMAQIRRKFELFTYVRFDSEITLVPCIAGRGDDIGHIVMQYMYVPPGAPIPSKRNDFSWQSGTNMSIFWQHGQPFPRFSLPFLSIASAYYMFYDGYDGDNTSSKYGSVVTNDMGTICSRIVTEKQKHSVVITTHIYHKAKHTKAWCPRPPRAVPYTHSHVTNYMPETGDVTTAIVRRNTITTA
In short: (§2)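 HeLa (Ohio strain) monolayers in 24-well plates (DMEM, 10% fetal calf serum) infected with ATCC HRV39 (working stock prepared as cell lysate). Compound at 5 μg/mL added before (−1 h), at (0 h) or after infection. Cells incubated in CO2 atmosphere for 24–36 h, then washed twice with HBSS. Virus yield inhibition (%) determined by virus-cell-based CPE reduction assay in HeLa cells. Pirodavir (5 μg/mL) served as positive control.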

[4] = molecular target: T1, VP1 capsid protein (Human rhinovirus sp.); experiment: Inhibition of Human rhinovirus serotype 39 capsid infected in human HeLa cells assessed as reduction in virus-induced cytopathic effect at 5 ug/ml treated 2 hrs post viral infection measured after 24 to 36 hrs relative to control; type: cell-based; settings: rhinovirus A39; in short: as §2
[5] = molecular target: T1, VP1 capsid protein (Human rhinovirus sp.); experiment: Inhibition of Human rhinovirus serotype 39 capsid infected in human HeLa cells assessed as reduction in virus-induced cytopathic effect at 5 ug/ml treated 1 hr post viral infection measured after 24 to 36 hrs relative to control; type: cell-based; settings: rhinovirus A39; in short: as §2
[6] = molecular target: T1, VP1 capsid protein (Human rhinovirus sp.); experiment: Inhibition of Human rhinovirus serotype 39 capsid infected in human HeLa cells assessed as reduction in virus-induced cytopathic effect at 5 ug/ml treated 1 hr prior to viral infection measured 24 to 36 hrs post viral infection relative to control; type: cell-based; settings: rhinovirus A39; in short: as §2
[7] = molecular target: T1, VP1 capsid protein (Human rhinovirus sp.); experiment: Inhibition of Human rhinovirus serotype 39 capsid infected in human HeLa cells assessed as reduction in virus-induced cytopathic effect at 5 ug/ml treated with virus inoculum measured after 24 to 36 hrs relative to control; type: cell-based; settings: rhinovirus A39; in short: as §2

CC(C)CC(=O)OC/C=C/c1ccccc1
CC50 at 72 h [1]: 142 µM
EC50 (rhinovirus B14): > 142 µM
EC50 (rhinovirus A39): > 142 µM

C=C[C@H](O)C#CC#CC/C=C\CCCCCCCCO
CC50 at 72 h [1]: 14.6 µM
EC50 (rhinovirus B14): > 14.6 µM
EC50 (rhinovirus A39): 1.8 µM
selectivity ratio [2]: 8.1

C=CC(O)C#CC#C/C=C/C(O)CCCCCCCCO (configuration not stated)
CC50 at 72 h [1]: 107 µM
EC50 (rhinovirus B14): > 107 µM
EC50 (rhinovirus A39): > 107 µM

C/C=C(/C)C(=O)OC/C=C/c1ccc(OC)cc1
CC50 at 72 h [1]: 248 µM
EC50 (rhinovirus B14): > 248 µM
EC50 (rhinovirus A39): 30.9 µM
selectivity ratio [2]: 8

C/C=C(/C)C(=O)OC/C(=C/C)C(=O)OC/C=C/c1ccc(OC)c(OC)c1
inhibition [3]: 50%
inhibition [4]: 65%
inhibition [5]: 78%
CC50 at 72 h [1]: 20.3 µM
EC50 (rhinovirus B14): > 20.3 µM
EC50 (rhinovirus A39): 2.4 µM
selectivity ratio [2]: 8.4
inhibition [6]: 100%
inhibition [7]: 90%

COc1ccc(/C=C/CO)cc1OC
CC50 at 72 h [1]: 160 µM
EC50 (rhinovirus B14): > 160 µM
EC50 (rhinovirus A39): > 160 µM

CC(C)[C@@H]1CCC(C=O)=C[C@H]1O
CC50 at 72 h [1]: 47.6 µM
EC50 (rhinovirus B14): > 47.6 µM
EC50 (rhinovirus A39): > 47.6 µM

C/C=C(/C)C(=O)OC/C=C/c1ccc(OC)c(OC)c1
CC50 at 72 h [1]: 453 µM
EC50 (rhinovirus B14): > 453 µM
EC50 (rhinovirus A39): > 453 µM

CCOC(=O)c1ccc(OCCC2CCN(c3ccc(C)nn3)CC2)cc1
inhibition [7]: Active

Cc1cc(CCCOc2c(C)cc(-c3noc(C(F)(F)F)n3)cc2C)on1 [PLECONARIL]
CC50 at 72 h [1]: 131 µM
EC50 (rhinovirus B14): 0.3 µM
EC50 (rhinovirus A39): 0.1 µM

C/C=C(/C)C(=O)OC/C(=C/C)C(=O)OC/C=C/c1ccc(OC)cc1
CC50 at 72 h [1]: 36.3 µM
EC50 (rhinovirus B14): > 36.3 µM
EC50 (rhinovirus A39): > 36.3 µM

COc1ccc(/C=C/CO)cc1
CC50 at 72 h [1]: 189 µM
EC50 (rhinovirus B14): > 189 µM
EC50 (rhinovirus A39): > 189 µM
